In PMC3996483 (Scientific Reports, 2014):
Entries after “also recorded” stand apart in the source; their conditions may differ.

T1: Y93H NS5A^33–202, HCV genotype 1b (con1) (Hepatitis C virus genotype 1b, UniProt Q9WMX2, Y2065H)
T1 sequence (Q9WMX2 2005-2174 Y2065H): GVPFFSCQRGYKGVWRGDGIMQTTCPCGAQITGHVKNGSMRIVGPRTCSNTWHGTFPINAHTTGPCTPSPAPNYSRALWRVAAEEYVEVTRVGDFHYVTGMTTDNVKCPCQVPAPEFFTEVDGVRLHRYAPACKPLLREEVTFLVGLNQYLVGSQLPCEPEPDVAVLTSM

T2: NS5A^33–202 domain 1, HCV genotype 1b (con1) (Hepatitis C virus genotype 1b, UniProt Q9WMX2)
T2 sequence (Q9WMX2 2005-2174): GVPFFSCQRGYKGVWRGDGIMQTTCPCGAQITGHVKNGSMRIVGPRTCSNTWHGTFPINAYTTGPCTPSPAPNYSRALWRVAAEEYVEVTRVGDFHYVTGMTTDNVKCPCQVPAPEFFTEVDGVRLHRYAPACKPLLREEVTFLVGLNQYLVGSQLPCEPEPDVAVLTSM

T3: NS5A^26–202 domain 1, HCV genotype 1b (con1) (Hepatitis C virus genotype 1b, UniProt Q9WMX2)
T3 sequence (Q9WMX2 1998-2174): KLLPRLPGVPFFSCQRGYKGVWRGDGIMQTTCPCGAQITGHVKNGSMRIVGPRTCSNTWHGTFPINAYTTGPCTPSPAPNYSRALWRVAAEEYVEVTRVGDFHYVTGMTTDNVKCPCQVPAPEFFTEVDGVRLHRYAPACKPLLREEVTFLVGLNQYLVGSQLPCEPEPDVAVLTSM

T4: L31V NS5A^26–202, HCV genotype 1b (con1) (Hepatitis C virus genotype 1b, UniProt Q9WMX2, L2003V)
T4 sequence (Q9WMX2 1998-2174 L2003V): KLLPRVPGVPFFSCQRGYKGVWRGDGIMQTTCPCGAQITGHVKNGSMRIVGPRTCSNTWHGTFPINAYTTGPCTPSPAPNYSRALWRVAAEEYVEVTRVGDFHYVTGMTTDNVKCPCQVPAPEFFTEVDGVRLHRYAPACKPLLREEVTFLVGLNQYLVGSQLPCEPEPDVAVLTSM

B1: HCV genotype 1b (con1) NS5A domain 1, residues 33–202 (domain or fragment, Hepatitis C virus genotype 1b (con1), UniProt Q9WMX2 2005-2174, looked up)
chain: GVPFFSCQRGYKGVWRGDGIMQTTCPCGAQITGHVKNGSMRIVGPRTCSNTWHGTFPINAYTTGPCTPSPAPNYSRALWRVAAEEYVEVTRVGDFHYVTGMTTDNVKCPCQVPAPEFFTEVDGVRLHRYAPACKPLLREEVTFLVGLNQYLVGSQLPCEPEPDVAVLTSM

Experiments:
[1] = tested on: Y93H NS5A^33–202, HCV genotype 1b (con1); experiment: MST binding assay, Y93H resistance mutant; set-up: species or system Hepatitis C virus; conditions: MST in vitro assay, Y93H NS5A^33–202 vs NS5A^33–202
[2] = target: T1, Y93H NS5A^33–202, HCV genotype 1b (con1); experiment: MST binding assay, Y93H resistance mutant
[3] = tested on: HCV genotype 1a; conditions: cited from earlier work
[4] = tested on: HCV genotype 3a (S52); conditions: cited from earlier work
[5] = target: T2, NS5A^33–202 domain 1, HCV genotype 1b (con1); experiment: SEC-MALLS analysis of NS5A oligomerisation state; conditions: NS5A^33–202 alone 39 ± 5 kDa (dimer), dimerisation state not affected
Method in brief: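 Multi-angle laser light scattering was run in batch mode (0.1 ml/min) and after size-exclusion (0.35 ml/min). Protein was run at 0.3–4 mg/ml with refractive-index detection and dn/dc 0.185; BSA served as control. Weight-average molar mass was taken from all points.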

[6] = tested on: HCV replicon (NS5A genotypes and subtypes); conditions: cited from earlier work
[7] = target: T3, NS5A^26–202 domain 1, HCV genotype 1b (con1); experiment: MST binding assay, NS5A domain 1 residues 26–202
Method in brief: (§1)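 Recombinant HCV 1b (con1) NS5A was expressed with a 6-His/TEV tag, Ni- and size-exclusion purified, and the tag cleaved. Ligand: 16-step 2–4-fold dilutions. Capillaries were heated at 40% laser for 30 s, then cooled 5 s. Fnorm normalised to baseline and maximum; KD by mass-action fit; ≥3 replicates.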

[8] = target: T4, L31V NS5A^26–202, HCV genotype 1b (con1); experiment: MST binding assay, L31V resistance mutant
[9] = target: T2, NS5A^33–202 domain 1, HCV genotype 1b (con1); experiment: MST binding assay, NS5A domain 1 residues 33–202
Method in brief: as §1

[10] = tested on: HCV genotype 2a (J6); conditions: cited from earlier work
[11] = Solubility; type: physicochemical; conditions: pH 7, aqueous buffer
[12] = tested on: HCV genotype 1b (con1); conditions: cited from earlier work
[13] = target: the molecule itself; experiment: SEC-MALS

| Molecule | decrease in KD (binding), Y93H versus wild type [1] | Kd [2] | decrease in EC50 by Y93H/C resistance mutation ([3]; genotype 1a (H77), Y93H/C) | EC50 ([3]; replicon, genotype 1a (J1)) | decrease in EC50 by Y93H/C resistance mutation ([4]; Y93H/C) | EC50 ([4]; replicon) | average molecular weight of NS5A^33–202 after addition of substance [5] | resistance conferred by L31V/M/F mutations ([6]; NS5A L31V/M/F) | resistance conferred by Y93H/N/C mutations ([6]; NS5A Y93H/N/C) | EC50 ([6]; replicon, most genotypes and subtypes) | Kd [7] | KD / binding (in words) [8] | Kd [9] | Compound binding after incubation of NS5A with excess 5rU ([9]; MST, NS5A^33–202 incubated with 100-fold excess 5rU prior to adding compound) | decrease in EC50 by Y93H/C resistance mutation ([10]; Y93H/C) | EC50 ([10]; replicon) | solubility [11] | resistance conferred by L31V mutation ([12]; replicon assays, L31V) | decrease in EC50 by Y93H/C resistance mutation ([12]; replicon, Y93H/C) | stoichiometry N [13] |
| --- | --- | --- | --- | --- | --- | --- | --- | --- | --- | --- | --- | --- | --- | --- | --- | --- | --- | --- | --- | --- |
| COC(=O)N[C@H](C(=O)N1CCC[C@H]1c1nc(-c2ccc(-c3ccc(-c4c[nH]c([C@@H]5CCCN5C(=O)[C@@H](NC(=O)OC)C(C)C)n4)cc3)cc2)c[nH]1)C(C)C [BMS-790052, daclatasvir] | > 50 fold | > 500 nM | 220 fold | 1.1 nM | 2,111 fold | 0.9 nM | 41 ± 7 kDa | 23- to 3,350 fold | 19- to 47,000 fold | 0.002 to 0.15 nM | 210 ± 46 nM | did not show any detectable binding; also recorded: no detectable binding | 8 ± 3 nM | eliminated binding | 143 fold | 14 nM | < 1.6 µg/mL | 23 fold | ~ 5 fold | – |
| B1 | – | – | – | – | – | – | – | – | – | – | – | – | – | – | – | – | – | – | – | 2 |
